Source: EPA's CvTdb concentration-time database

How the values were obtained:
Rat [1] = test: concentration in plasma after dosing; details: dosed: Wyeth-14643, 2.0 mg/kg, iv, Male, Sprague-Dawley
Rat [2] = test: concentration in plasma after dosing; details: 2.5 min; dosed: Wyeth-14643; 2.0 mg/kg; iv; Male; Sprague-Dawley
Rat [3] = test: concentration in plasma after dosing; details: dosed: Wyeth-14643, 2.0 mg/kg, oral, Male, Sprague-Dawley
Rat [4] = test: concentration in heart after dosing; details: 10 min; dosed: Bis 2-Chloroethoxy Methane; 20 mg/kg; iv; Female; F344
Rat [5] = test: concentration in heart after dosing; details: 5 h; dosed: Bis 2-Chloroethoxy Methane; 20 mg/kg; iv; Male; F344
Rat [6] = test: concentration in heart after dosing; details: 1 h; dosed: Bis 2-Chloroethoxy Methane; 20 mg/kg; iv; Female; F344
Rat [7] = test: concentration in thymus after dosing; details: 10 min; dosed: Bis 2-Chloroethoxy Methane; 20 mg/kg; iv; Male; F344
Rat [8] = test: concentration in plasma after dosing; details: 20 min; dosed: Bis 2-Chloroethoxy Methane; 20 mg/kg; iv; Male; F344
Rat [9] = test: concentration in heart after dosing; details: 3 h; dosed: Bis 2-Chloroethoxy Methane; 20 mg/kg; iv; Female; F344
Rat [10] = test: concentration in liver after dosing; details: 2 h; dosed: Bis 2-Chloroethoxy Methane; 20 mg/kg; iv; Female; F344
Rat [11] = test: concentration in plasma after dosing; details: 0.5 h; dosed: Di-n-butyl phthalate; 100 mg/kg; oral; Male; Sprague-Dawley
Rat [12] = test: concentration in plasma after dosing; details: 6 h; dosed: Di-n-butyl phthalate; 50 mg/kg; oral; Male; Sprague-Dawley
Rat [13] = test: concentration in plasma after dosing; details: 15 h; dosed: Di-n-butyl phthalate; 100 mg/kg; oral; Male; Sprague-Dawley
Rat [14] = test: concentration in brain after dosing; details: 24 h; dosed: Perfluorodecanoic acid; 10 mg/kg; oral; Female; Harlan Sprague Dawley
Rat [15] = test: concentration in kidney after dosing; details: 864 h; dosed: Perfluorodecanoic acid; 10 mg/kg; oral; Female; Harlan Sprague Dawley
Rat [16] = test: concentration in plasma after dosing; details: dosed: Perfluorodecanoic acid, 2 mg/kg, iv, Male, F344
Rat [17] = test: concentration in plasma after dosing; details: dosed: Perfluorodecanoic acid, 2 mg/kg, oral, Male, Harlan Sprague Dawley
Rat [18] = test: concentration in plasma after dosing; details: dosed: Perfluorodecanoic acid, 2 mg/kg, iv, Male, F344; remark: listed apart in the source
Rat [19] = test: concentration in plasma after dosing; details: 9 h; dosed: Primidone; 80 mg/kg; oral; Female; F344
Rat [20] = test: concentration in plasma after dosing; details: 18 h; dosed: Primidone; 30 mg/kg; oral; Female; F344
Rat [21] = test: concentration in liver after dosing; details: 5.333 h; dosed: Thiodiglycolic Acid; 20 mg/kg; iv; Male; Harlan Sprague Dawley
Rat [22] = test: concentration in thymus after dosing; details: 6.667 h; dosed: Thiodiglycolic Acid; 20 mg/kg; iv; Female; Harlan Sprague Dawley
Rat [23] = test: concentration in thymus after dosing; details: 40 min; dosed: Thiodiglycolic Acid; 20 mg/kg; iv; Male; Harlan Sprague Dawley
Rat [24] = test: concentration in heart after dosing; details: 10 min; dosed: Thiodiglycolic Acid; 20 mg/kg; iv; Male; F344
Rat [25] = test: concentration in heart after dosing; details: 1 h; dosed: Thiodiglycolic Acid; 20 mg/kg; iv; Male; Harlan Sprague Dawley
Rat [26] = test: concentration in plasma after dosing; details: 3 h; dosed: Thiodiglycolic Acid; 20 mg/kg; iv; Male; Harlan Sprague Dawley
Rat [27] = test: concentration in liver after dosing; details: 8 h; dosed: Thiodiglycolic Acid; 20 mg/kg; iv; Female; Harlan Sprague Dawley
Rat [28] = test: concentration in plasma after dosing; details: 4 h; dosed: Thiodiglycolic Acid; 20 mg/kg; iv; Male; Harlan Sprague Dawley
Rat [29] = test: concentration in plasma after dosing; details: dosed: dichloroacetic acid, 40 mg/kg, oral, Female, Harlan Sprague Dawley
Rat [30] = test: concentration in plasma after dosing; details: dosed: dichloroacetic acid, 100 mg/kg, oral, Male, F344
Rat [31] = test: concentration in plasma after dosing; details: dosed: dichloroacetic acid, 40 mg/kg, oral, Female, Harlan Sprague Dawley; remark: listed apart in the source
human = test: concentration in plasma after dosing; negative times count back from the end of exposure; details: dosed: trichloroethylene, 100 ppm, inhalation, duration: 4 hr, person
How it was run: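 Sampling and analytical methods are those of each source and frequently went unreported. The concentration-versus-time and amount-versus-time points were compiled from published in vivo toxicokinetic studies and two structured collections. Most were digitised from plot screenshots with WebPlotDigitizer, with others copied from tables, in the reported units.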

Cc1cccc(Nc2cc(Cl)nc(SCC(=O)O)n2)c1C
concentration in plasma [µg/mL]
Details | 0.25 h | 0.5 h | 3 h | 4 h
Rat [1] | – | 5.1 | 0.342 | –
Rat [3] | 0.912 | – | – | 0.257

Details | concentration in plasma [µg/mL]
Rat [2] | 30.5

ClCCOCOCCCl [Bis 2-Chloroethoxy Methane]
Details | concentration in heart [ng/g] | concentration in liver [ng/g] | concentration in plasma [ng/mL] | concentration in thymus [ng/g]
Rat [4] | 12100 | – | – | –
Rat [5] | 54.3 | – | – | –
Rat [6] | 1380 | – | – | –
Rat [7] | – | – | – | 45200
Rat [8] | – | – | 3180 | –
Rat [9] | 158 | – | – | –
Rat [10] | – | 70.7 | – | –

CCCCOC(=O)c1ccccc1C(=O)O [Mono-n-butyl phthalate]
Details | concentration in plasma [µg/mL]
Rat [11] | 55.9
Rat [12] | 2.06
Rat [13] | 1.25

O=C(O)C(F)(F)C(F)(F)C(F)(F)C(F)(F)C(F)(F)C(F)(F)C(F)(F)C(F)(F)C(F)(F)F [Perfluorodecanoic acid]
Details | concentration in brain [ng/g] | concentration in kidney [ng/g]
Rat [14] | 1820 | –
Rat [15] | – | 16700

concentration in plasma [ng/mL]
Details | 12 h | 24 h | 1200 h | 1848 h
Rat [16] | 5770 | – | 860 | –
Rat [17] | 8900 | – | 1160 | –
Rat [18] | – | 4280 | – | 646

CCC1(c2ccccc2)C(=O)NC(=O)NC1=O [Phenobarbital]
Details | concentration in plasma [µg/mL]
Rat [19] | 2.37
Rat [20] | 1.06

O=C(O)CSCC(=O)O [Thiodiglycolic Acid]
Details | concentration in heart [ng/g] | concentration in liver [ng/g] | concentration in plasma [ng/mL] | concentration in thymus [ng/g]
Rat [21] | – | 22900 | – | –
Rat [22] | – | – | – | 245
Rat [23] | – | – | – | 3410
Rat [24] | 8260 | – | – | –
Rat [25] | 1520 | – | – | –
Rat [26] | – | – | 696 | –
Rat [27] | – | 60900 | – | –
Rat [28] | – | – | 615 | –

O=C(O)C(Cl)Cl [dichloroacetic acid]
Details | concentration in plasma
Rat [29], 1.5 h | 3.32 µg/mL
Rat [29], 10 min | 3.38 µg/mL
Rat [30], 8 h | 29.2 µg/mL
Rat [30], 20 min | 20.4 µg/mL
Rat [31], 1 h | 6.32 µg/mL
Rat [31], 2 min | 0.787 µg/mL
human, 0.25 h | 5 ng/mL
human, 4 h | 7 ng/mL

human, during exposure
Details | concentration in plasma [ng/mL]
-3.948 h | 4
-3 h | 4
-2 h | 4
-1 h | 4
